Measurements taken from ChEMBL document CHEMBL5260822, “Structure-based design and synthesis of 2,4-diaminopyrimidines as EGFR L858R/T790M selective inhibitors for NSCLC” (Eur J Med Chem, 2017).
Activity calls are given as the source filed them. The calls are words filed in the database; no cut-off is given here.

How the values were obtained:
[1] = target: T1, Epidermal growth factor receptor (Homo sapiens, UniProt P00533); assay: Inhibition of EGFR phosphorylation in EGF-stimulated human A-431 cells harboring wild type EGFR at 100 nM and measured after 2 hrs by Western blot analysis; type: cell-based
T1 sequence (P00533 whole entry): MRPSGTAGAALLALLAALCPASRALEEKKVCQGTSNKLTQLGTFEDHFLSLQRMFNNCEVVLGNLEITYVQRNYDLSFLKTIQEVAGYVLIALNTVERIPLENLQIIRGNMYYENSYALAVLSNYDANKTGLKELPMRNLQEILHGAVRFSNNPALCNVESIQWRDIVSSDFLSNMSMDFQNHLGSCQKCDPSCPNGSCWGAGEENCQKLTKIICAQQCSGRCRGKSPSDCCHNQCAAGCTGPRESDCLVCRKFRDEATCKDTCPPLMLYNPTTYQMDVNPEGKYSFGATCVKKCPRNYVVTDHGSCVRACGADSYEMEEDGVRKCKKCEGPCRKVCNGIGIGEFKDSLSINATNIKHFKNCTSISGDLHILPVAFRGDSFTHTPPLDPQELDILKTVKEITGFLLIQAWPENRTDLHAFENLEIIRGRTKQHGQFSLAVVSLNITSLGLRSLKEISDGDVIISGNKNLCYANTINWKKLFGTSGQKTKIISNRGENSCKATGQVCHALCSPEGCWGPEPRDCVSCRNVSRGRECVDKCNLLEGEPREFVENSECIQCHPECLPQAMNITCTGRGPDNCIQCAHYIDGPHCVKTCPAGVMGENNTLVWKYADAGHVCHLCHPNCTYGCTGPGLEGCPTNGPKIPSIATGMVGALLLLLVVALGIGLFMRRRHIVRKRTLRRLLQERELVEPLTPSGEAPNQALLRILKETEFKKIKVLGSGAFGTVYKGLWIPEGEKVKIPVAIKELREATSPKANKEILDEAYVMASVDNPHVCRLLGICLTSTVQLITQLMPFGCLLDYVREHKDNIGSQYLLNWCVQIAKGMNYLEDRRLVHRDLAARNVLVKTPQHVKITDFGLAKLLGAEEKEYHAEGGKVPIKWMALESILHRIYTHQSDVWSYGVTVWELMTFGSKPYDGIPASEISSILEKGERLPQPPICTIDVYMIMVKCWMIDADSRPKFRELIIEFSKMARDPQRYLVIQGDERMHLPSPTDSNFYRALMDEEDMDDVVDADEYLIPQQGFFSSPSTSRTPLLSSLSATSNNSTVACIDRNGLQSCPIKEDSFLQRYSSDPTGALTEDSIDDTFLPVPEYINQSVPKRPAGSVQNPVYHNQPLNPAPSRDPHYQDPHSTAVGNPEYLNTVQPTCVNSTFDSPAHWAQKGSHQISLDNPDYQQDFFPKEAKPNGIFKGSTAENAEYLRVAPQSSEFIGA
How it was run: (§1)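 Cells treated with compound for 2 h, then stimulated with EGF for 15 min and lysed. Lysates cleared at 12,000 × g (10 min, 4 °C), protein measured by Bradford assay, and equal amounts run on 8% SDS-PAGE and blotted to nitrocellulose. Probed for p-EGFR (Y1068), EGFR, p-ERK (T202/Y204), ERK, with tubulin or GAPDH as loading controls.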

NCI-H1975 [2] = assay: Inhibition of Erk signalling in EGF-stimulated human NCI-H1975 cells harboring EGFR L858R/T790M double mutant assessed as decrease in p-ERK level at 0.1 to 100 nM and measured after 2 hrs by Western blot analysis; type: cell-based; conditions: dose 0.1-100 nM; how it was run: as §1
NCI-H1975 [3] = assay: Inhibition of Akt signalling in EGF-stimulated human NCI-H1975 cells harboring EGFR L858R/T790M double mutant assessed as […] at 0.1 to 100 nM and measured after 2 hrs by Western blot analysis; type: cell-based; conditions: dose 0.1-100 nM
[4] = tested on: Epidermal growth factor receptor (Homo sapiens), P00533 [L858R,T790M]; assay: Inhibition of EGFR phosphorylation in EGF-stimulated human NCI-H1975 cells harboring EGFR L858R/T790M double mutant at 0.1 to 100 nM and measured after 2 hrs by Western blot analysis; type: cell-based; conditions: dose 0.1-100 nM; how it was run: as §1
Epidermal growth factor receptor (Homo sapiens), P00533 [L858R,T790M], sequence (P00533 whole entry T790M/L858R, looked up): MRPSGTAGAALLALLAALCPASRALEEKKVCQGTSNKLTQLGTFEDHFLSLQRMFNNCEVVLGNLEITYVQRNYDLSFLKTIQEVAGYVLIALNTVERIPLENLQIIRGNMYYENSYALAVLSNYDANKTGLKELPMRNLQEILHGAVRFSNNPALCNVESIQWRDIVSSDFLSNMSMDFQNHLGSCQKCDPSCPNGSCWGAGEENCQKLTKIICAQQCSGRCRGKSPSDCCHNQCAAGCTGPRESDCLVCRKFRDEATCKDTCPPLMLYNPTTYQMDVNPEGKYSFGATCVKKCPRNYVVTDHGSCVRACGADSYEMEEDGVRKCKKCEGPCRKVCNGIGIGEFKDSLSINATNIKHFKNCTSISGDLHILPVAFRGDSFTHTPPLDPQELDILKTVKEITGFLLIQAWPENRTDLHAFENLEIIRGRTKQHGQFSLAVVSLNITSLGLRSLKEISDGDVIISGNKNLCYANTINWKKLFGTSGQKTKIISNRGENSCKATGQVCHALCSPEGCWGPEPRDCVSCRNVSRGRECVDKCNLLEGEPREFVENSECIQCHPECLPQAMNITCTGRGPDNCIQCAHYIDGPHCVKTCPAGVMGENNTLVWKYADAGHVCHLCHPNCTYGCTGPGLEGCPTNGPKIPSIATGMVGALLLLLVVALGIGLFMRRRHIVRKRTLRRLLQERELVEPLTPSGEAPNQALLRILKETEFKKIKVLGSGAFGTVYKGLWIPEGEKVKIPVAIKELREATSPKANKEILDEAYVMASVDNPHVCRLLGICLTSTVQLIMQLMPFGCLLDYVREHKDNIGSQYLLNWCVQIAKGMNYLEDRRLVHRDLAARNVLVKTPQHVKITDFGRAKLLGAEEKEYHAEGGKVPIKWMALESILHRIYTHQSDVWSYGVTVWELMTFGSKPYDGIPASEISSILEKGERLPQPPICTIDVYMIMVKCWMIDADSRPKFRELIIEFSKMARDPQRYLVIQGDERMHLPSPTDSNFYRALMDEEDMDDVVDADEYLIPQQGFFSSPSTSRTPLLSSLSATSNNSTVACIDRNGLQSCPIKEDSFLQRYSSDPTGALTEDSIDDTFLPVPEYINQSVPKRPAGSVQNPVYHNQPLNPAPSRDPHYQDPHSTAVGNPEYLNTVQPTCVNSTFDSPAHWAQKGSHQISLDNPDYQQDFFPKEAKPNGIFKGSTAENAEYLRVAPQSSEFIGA

NCI-H1975 [5] = assay: Antiproliferative activity against human NCI-H1975 cells harboring EGFR L858R/T790M double mutant assessed as inhibition of cell proliferation incubated for 72 hrs by sulforhodamine B colorimetric assay; type: functional, cell-based; conditions: NCI-H1975, 72 h
A-431 = assay: Antiproliferative activity against human A-431 cells harboring wild type EGFR assessed as inhibition of cell proliferation incubated for 72 hrs by sulforhodamine B colorimetric assay; type: functional, cell-based; conditions: A-431, 72 h
[6] = target: Epidermal growth factor receptor (Homo sapiens, UniProt P00533, L858R/T790M); assay: Inhibition of EGFR L858R/T790M mutant (unknown origin) expressed in baculovirus expression system by ELISA
[7] = target: T1, Epidermal growth factor receptor; assay: Inhibition of wild type EGFR (unknown origin) expressed in baculovirus expression system by ELISA
[8] = Toxicity in BALB/c nude mouse xenografted with human NCI-H1975 cells harboring EGFR L858R/T790M mutant assessed as morphological changes in kidney at 15 to 30 mg/kg, po for 18 days by hematoxylin and eosin staining based microscopic analysis; type: organism-based; conditions: in vivo, 432 h, dose 15-30 mg/kg, time 18 day
How it was run: (§2)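 H1975 subcutaneous xenografts were grown in female BALB/cA nu/nu mice (n = 6 per group), dosed at 15 or 30 mg/kg/day for 18 days or with vehicle. At the end the mice were sacrificed. Heart, kidney and liver were harvested, processed and stained with hematoxylin and eosin for routine histological examination.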

[9] = Toxicity in BALB/c nude mouse xenografted with human NCI-H1975 cells harboring EGFR L858R/T790M mutant assessed as morphological changes in liver at 15 to 30 mg/kg, po for 18 days by hematoxylin and eosin staining based microscopic analysis; type: organism-based; conditions: in vivo, 432 h, dose 15-30 mg/kg, time 18 day; how it was run: as §2
[10] = tested on: Epidermal growth factor receptor (Homo sapiens), P00533 [L858R,T790M]; assay: In vivo inhibition of EGFR in BALB/c nude mouse xenografted with human NCI-H1975 cells harboring EGFR L858R/T790M mutant assessed as decrease in phosphorylated-EGFR level at 15 to 30 mg/kg, po for 18 days by western blot analysis; type: functional, organism-based; conditions: dose 15-30 mg/kg, time 18.0 day
NCI-H1975 [11] = assay: Antitumor activity against human NCI-H1975 cells harboring EGFR L858R/T790M mutant xenografted in BALB/c nude mouse assessed as tumor cell proliferation at 15 to 30 mg/kg, po for 18 days by Ki-67 staining based immunohistochemical analysis; type: functional, organism-based; conditions: dose 15-30 mg/kg, time 18.0 day
How it was run: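 H1975 xenograft tumors from nude mice (n = 6/group, daily dosing 18 days) were harvested, fixed in 10% formalin, paraffin-embedded and cut into 5 µm sections. Sections deparaffinized and incubated with primary anti-Ki-67 antibody at room temperature; immunoreactivity visualized with DAB.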

[12] = Toxicity in BALB/c nude mouse xenografted with human NCI-H1975 cells harboring EGFR L858R/T790M mutant assessed as morphological changes in heart at 15 to 30 mg/kg, po for 18 days by hematoxylin and eosin staining based microscopic analysis; type: organism-based; conditions: in vivo, 432 h, dose 15-30 mg/kg, time 18 day; how it was run: as §2
[13] = Toxicity in BALB/c nude mouse xenografted with human NCI-H1975 cells harboring EGFR L858R/T790M mutant assessed as body weight loss at 15 to 30 mg/kg, po for 18 days; type: organism-based; conditions: in vivo, 432 h, dose 15-30 mg/kg, time 18 day
How it was run: (§3)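 Female BALB/cA nu/nu mice were given 1 × 10^6 H1975 cells in 0.1 mL PBS subcutaneously in the right flank. At an average tumour volume of 100 mm3 (about 18 days post-implantation) they were randomised, n = 6 per group. Groups received 15 or 30 mg/kg/day for 18 consecutive days or vehicle. Mice were kept at constant room temperature, 12/12-h light/dark, with standard diet and water ad lib.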

[14] = Toxicity in BALB/c nude mouse xenografted with human NCI-H1975 cells harboring EGFR L858R/T790M mutant assessed as mortality at 15 to 30 mg/kg, po for 18 days; type: organism-based; conditions: in vivo, 432 h, dose 15-30 mg/kg, time 18 day; how it was run: as §3
NCI-H1975 [15] = assay: Antitumor activity against human NCI-H1975 cells harboring EGFR L858R/T790M mutant xenografted in BALB/c nude mouse assessed as tumor growth inhibition at 30 mg/kg, po for 18 days; type: functional; conditions: NCI-H1975, 432 h, time 18 day, read-out: TGI
How it was run: (§4)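 H1975 cells (1 × 10^6 in 0.1 mL PBS) injected subcutaneously into the right flank of female nude mice. At mean tumor volume of about 100 mm3 (roughly 18 days), mice randomized, n = 6 per group, and dosed once daily for 18 days against a vehicle group. Tumor volume (0.5 × L × W²) measured every 2–3 days; tumors weighed at sacrifice. Data given as mean ± SEM.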

NCI-H1975 [16] = assay: Antitumor activity against human NCI-H1975 cells harboring EGFR L858R/T790M mutant xenografted in BALB/c nude mouse assessed as tumor growth inhibition at 15 mg/kg, po for 18 days; type: functional; conditions: NCI-H1975, 432 h, time 18 day, read-out: TGI; how it was run: as §4
[17] = Oral bioavailability in Sprague-Dawley rat at 10 mg/kg and measured after 24 hrs by LC-MS/MS analysis; type: ADME, organism-based; conditions: in vivo
How it was run: (§5)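 Male Sprague–Dawley rats (190–220 g) dosed by oral gavage at 10 mg/kg in 5% DMSO / 95% HP-β-CD aqueous solution (20%); iv reference arm at 1 mg/kg. Blood sampled at 0.25, 0.5, 1, 2, 4, 6, 8 and 24 h, centrifuged (8000 × g, 6 min), and plasma quantified by LC–MS/MS.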

[18] = AUC (0 to infinity) in Sprague-Dawley rat at 10 mg/kg, po and measured after 24 hrs by LC-MS/MS analysis; type: ADME, organism-based; set-up: dose 10 mg/kg, time 24 hrs, route po; conditions: in vivo; how it was run: as §5
[19] = Cmax in Sprague-Dawley rat at 10 mg/kg, po and measured after 24 hrs by LC-MS/MS analysis; type: ADME, organism-based; set-up: dose 10 mg/kg, time 24 hrs, route po; conditions: in vivo; how it was run: as §5
[20] = Half life in Sprague-Dawley rat at 10 mg/kg, po and measured after 24 hrs by LC-MS/MS analysis; type: ADME, organism-based; conditions: in vivo; how it was run: as §5
[21] = Volume of distribution at steady state in Sprague-Dawley rat at 1 mg/kg, iv and measured after 24 hrs by LC-MS/MS analysis; type: ADME, organism-based; conditions: in vivo, read-out: Vdss
[22] = Clearance in Sprague-Dawley rat at 1 mg/kg, iv and measured after 24 hrs by LC-MS/MS analysis; type: ADME, organism-based; conditions: in vivo
[23] = AUC (0 to infinity) in Sprague-Dawley rat at 1 mg/kg, iv and measured after 24 hrs by LC-MS/MS analysis; type: ADME, organism-based; set-up: time 24 hrs, dose 1 mg/kg, route iv; conditions: in vivo
[24] = Half life in Sprague-Dawley rat at 1 mg/kg, iv and measured after 24 hrs by LC-MS/MS analysis; type: ADME, organism-based; conditions: in vivo
[25] = Cmax in Sprague-Dawley rat at 1 mg/kg, iv and measured after 24 hrs by LC-MS/MS analysis; type: ADME, organism-based; set-up: dose 1 mg/kg, time 24 hrs, route iv; conditions: in vivo
[26] = target: Tyrosine-protein kinase BTK (Homo sapiens) (UniProt Q06187); assay: Inhibition of BTK (unknown origin) at 1000 nM by DiscoverX KINOMEscan assay
Tyrosine-protein kinase BTK (Homo sapiens), sequence (Q06187 whole entry): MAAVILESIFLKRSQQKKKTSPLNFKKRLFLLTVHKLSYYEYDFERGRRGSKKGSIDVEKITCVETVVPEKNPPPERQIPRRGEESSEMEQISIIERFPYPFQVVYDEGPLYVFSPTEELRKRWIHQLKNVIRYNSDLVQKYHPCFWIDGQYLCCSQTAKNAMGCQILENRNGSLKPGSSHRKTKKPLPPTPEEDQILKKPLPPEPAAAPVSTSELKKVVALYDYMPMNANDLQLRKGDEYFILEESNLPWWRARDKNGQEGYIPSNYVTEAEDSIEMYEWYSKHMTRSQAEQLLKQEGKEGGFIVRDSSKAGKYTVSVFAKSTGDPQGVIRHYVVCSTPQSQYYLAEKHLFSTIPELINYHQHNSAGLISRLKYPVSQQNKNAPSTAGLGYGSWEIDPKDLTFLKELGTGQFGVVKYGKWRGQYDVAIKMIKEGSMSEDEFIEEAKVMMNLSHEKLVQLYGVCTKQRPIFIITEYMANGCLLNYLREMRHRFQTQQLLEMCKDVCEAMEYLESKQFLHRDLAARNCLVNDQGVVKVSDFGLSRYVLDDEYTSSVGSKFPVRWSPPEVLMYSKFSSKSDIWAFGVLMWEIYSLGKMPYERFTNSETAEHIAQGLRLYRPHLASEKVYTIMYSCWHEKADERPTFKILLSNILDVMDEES

[27] = target: Focal adhesion kinase 1 (Homo sapiens) (UniProt Q05397); assay: Inhibition of FAK (unknown origin) at 1000 nM by DiscoverX KINOMEscan assay
[28] = target: Insulin receptor (Homo sapiens) (UniProt P06213); assay: Inhibition of INSR (unknown origin) at 1000 nM by DiscoverX KINOMEscan assay
Insulin receptor (Homo sapiens), sequence (P06213 28-758 limits assumed): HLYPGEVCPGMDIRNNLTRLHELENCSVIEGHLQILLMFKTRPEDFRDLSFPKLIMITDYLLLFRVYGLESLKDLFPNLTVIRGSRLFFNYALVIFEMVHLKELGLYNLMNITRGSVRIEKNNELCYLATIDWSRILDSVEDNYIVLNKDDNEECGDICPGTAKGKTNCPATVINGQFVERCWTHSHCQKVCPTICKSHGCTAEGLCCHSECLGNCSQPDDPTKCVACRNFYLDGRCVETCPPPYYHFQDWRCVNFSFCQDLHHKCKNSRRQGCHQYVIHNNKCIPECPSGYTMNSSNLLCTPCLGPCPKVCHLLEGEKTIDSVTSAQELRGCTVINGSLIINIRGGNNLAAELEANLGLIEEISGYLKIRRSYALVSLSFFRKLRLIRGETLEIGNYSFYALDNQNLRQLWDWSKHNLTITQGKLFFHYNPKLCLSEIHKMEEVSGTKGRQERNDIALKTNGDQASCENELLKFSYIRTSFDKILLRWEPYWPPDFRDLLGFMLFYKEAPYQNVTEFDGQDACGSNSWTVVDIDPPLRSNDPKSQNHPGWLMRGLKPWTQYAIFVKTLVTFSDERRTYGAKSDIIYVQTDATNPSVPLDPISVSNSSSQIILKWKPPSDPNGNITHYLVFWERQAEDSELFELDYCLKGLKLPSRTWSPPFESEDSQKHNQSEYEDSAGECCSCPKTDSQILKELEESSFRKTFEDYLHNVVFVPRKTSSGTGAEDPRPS
Insulin receptor (Homo sapiens), sequence (P06213 763-1382 limits assumed): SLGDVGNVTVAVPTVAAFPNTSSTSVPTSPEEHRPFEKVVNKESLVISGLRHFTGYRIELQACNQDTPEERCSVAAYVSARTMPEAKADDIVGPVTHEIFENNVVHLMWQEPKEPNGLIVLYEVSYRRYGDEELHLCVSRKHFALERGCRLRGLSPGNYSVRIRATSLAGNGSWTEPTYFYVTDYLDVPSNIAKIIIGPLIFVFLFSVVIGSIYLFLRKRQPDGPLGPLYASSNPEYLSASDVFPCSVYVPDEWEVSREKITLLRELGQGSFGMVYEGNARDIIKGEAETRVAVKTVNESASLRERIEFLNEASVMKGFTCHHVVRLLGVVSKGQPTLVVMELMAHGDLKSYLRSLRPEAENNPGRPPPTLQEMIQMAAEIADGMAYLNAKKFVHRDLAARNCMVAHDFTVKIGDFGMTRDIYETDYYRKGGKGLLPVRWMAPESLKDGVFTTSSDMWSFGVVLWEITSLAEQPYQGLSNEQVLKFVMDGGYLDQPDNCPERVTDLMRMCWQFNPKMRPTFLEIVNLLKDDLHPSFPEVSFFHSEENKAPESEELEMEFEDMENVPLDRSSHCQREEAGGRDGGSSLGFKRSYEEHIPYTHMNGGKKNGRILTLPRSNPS

[29] = target: Tyrosine-protein kinase JAK2 (Homo sapiens) (UniProt O60674); assay: Inhibition of JAK2 (unknown origin) at 1000 nM by DiscoverX KINOMEscan assay
[30] = tested on: Epidermal growth factor receptor (Homo sapiens), P00533 [L858R,T790M]; conditions: NCI-H1975, dose 10.0 nM, time 2.0 hrs

For `C=CC(=O)Nc1cc(Nc2ncc(Br)c(Nc3ccc4c(c3)CCC4)n2)c(OC)cc1N1CCN(C)CC1`, the inhibition [1] was “inactive”, the inhibition (NCI-H1975 [2]) was “Dose-Dependent Effect” and the inhibition (NCI-H1975 [3]) was “Dose-Dependent Effect”. The inhibition [4] was “Dose-Dependent Effect”, the IC50 (NCI-H1975 [5]) was 276 nM and the IC50 (A-431) was 2600 nM. For the same compound, the IC50 [6] was 3.2 nM, the IC50 [7] was 203 nM and the Activity [8] was “Non-Toxic”. The Activity [9] was “Non-Toxic”, the inhibition [10] was “Active” and the Activity (NCI-H1975 [11]) was “Active”. The Activity [12] was “Non-Toxic”, the Activity [13] was “Non-Toxic” and the Activity [14] was “Non-Toxic”. For the same compound, the inhibition in vivo at 30 mg/kg (NCI-H1975 [15]) was 77%, the inhibition in vivo at 15 mg/kg (NCI-H1975 [16]) was 61% and the F [17] was 35.58%. For the same compound, the AUC [18] was 35.58 ng·h/mL, the Cmax [19] was 452 ng/mL and the half-life [20] was 212 min. The Vd [21] was 4.83 L/kg, the clearance [22] was 15.9 mL/min/kg and the AUC [23] was 1052 ng·h/mL. The half-life [24] was 310 min, the Cmax [25] was 407 ng/mL and the inhibition [26] was “Active”. The inhibition [27] was “Active”, the inhibition [28] was “Active” and the inhibition [29] was “Active”. For the same compound, the inhibition [30] was “Active”.
